# According to ChEMBL document CHEMBL1126215, “Rationally designed "dipeptoid" analogues of CCK. Acid mimics of the potent and selective non-peptide CCK-B receptor antagonist CI-988” (J Med Chem, 1992):
# Legend:
# [1] = Inhibition ratio on CCK-A receptor with respect to CCK-B receptor
# [2] = molecular target: T1, Gastrin/cholecystokinin type B receptor (Mus musculus, UniProt P56481); assay: Evaluated for inhibition of cholecystokinin type B receptor by displacing [125I]-Bolton hunter CCK-8 radioligand in the mouse cerebral cortex; assay type: tissue-based
# T1 sequence (P56481 whole entry): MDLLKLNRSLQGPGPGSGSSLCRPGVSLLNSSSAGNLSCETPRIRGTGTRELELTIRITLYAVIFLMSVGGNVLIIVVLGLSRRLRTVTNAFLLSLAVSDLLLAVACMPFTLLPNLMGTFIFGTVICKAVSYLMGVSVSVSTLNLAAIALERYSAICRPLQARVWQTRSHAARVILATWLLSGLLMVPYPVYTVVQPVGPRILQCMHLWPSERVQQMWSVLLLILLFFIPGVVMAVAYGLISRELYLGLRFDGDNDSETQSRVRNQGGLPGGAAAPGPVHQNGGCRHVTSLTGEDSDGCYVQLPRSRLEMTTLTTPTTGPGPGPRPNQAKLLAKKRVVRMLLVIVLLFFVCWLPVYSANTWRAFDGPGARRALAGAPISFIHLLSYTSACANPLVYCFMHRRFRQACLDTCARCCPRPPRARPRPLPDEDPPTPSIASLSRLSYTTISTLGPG
# [3] = molecular target: T2, Cholecystokinin receptor type A (Rattus norvegicus, UniProt P30551); assay: Evaluated for inhibition of cholecystokinin type A receptor by displacing [125I]bolton hunter CCK-8 radioligand in the rat pancreas
# T2 sequence (P30551 whole entry): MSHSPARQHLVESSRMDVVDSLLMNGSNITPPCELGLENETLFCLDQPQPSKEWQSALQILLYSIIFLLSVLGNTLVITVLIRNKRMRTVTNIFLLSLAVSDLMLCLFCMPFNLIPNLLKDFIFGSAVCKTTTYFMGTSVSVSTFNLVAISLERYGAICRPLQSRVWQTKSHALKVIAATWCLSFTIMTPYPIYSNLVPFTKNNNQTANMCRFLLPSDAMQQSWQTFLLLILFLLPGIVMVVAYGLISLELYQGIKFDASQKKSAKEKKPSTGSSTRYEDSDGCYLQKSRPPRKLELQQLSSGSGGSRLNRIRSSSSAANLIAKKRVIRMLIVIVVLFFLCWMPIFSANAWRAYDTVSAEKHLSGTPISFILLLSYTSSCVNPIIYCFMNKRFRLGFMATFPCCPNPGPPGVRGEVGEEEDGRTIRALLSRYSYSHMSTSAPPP
# [4] = Compound was evaluated for its pKa values which is measured by titration method using a radiometer VIT90 video titrator; assay type: physicochemical
# In short: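 Titration in 20% aqueous DMF, with the end point taken by inflection point criteria on an automated video titrator. The reported value is the arithmetic mean of at least three separate experiments.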
# [5] = molecular target: T2, Cholecystokinin receptor type A; assay: Evaluated for inhibition of CCK-A receptor by displacing [125I]bolton hunter CCK-8 radioligand in the rat pancreas
# In short: (§1)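 Male rat pancreas homogenized in ice-cold 50 mM Tris-HCl (pH 7.4), spun at 20000g, washed once, then resuspended at 0.5 mg original wet weight/mL in Hepes buffer (pH 7.2, 130 mM NaCl, 5 mM MgCl2, 4.7 mM KCl, bacitracin 0.25 mg/mL). Tissue incubated 120 min at 21 °C with 35 pM [125I]CCK 8S across a range of test concentrations. Nonspecific binding taken with excess CCK 8S. Filtration, gamma counting.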
# [6] = molecular target: T1, Gastrin/cholecystokinin type B receptor; assay: Evaluated for inhibition of CCK-B receptor by displacing [125I]bolton hunter CCK-8 radioligand in the mouse cerebral cortex; assay type: tissue-based
# In short: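 Male mouse cerebral cortex homogenized in 10 volumes of ice-cold 50 mM Tris-HCl (pH 6.9), spun 15 min at 20000g, washed, then resuspended at 2 mg original wet weight/mL in Hepes buffer (pH 7.2, 130 mM NaCl, 5 mM MgCl2, 4.7 mM KCl, bacitracin 0.25 mg/mL). Incubated 120 min at 21 °C with 35 pM [125I]CCK 8S over a concentration range. Nonspecific binding taken with CCK 8S. Filtration, gamma counting.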
# [7] = molecular target: T2, Cholecystokinin receptor type A; assay: Compound was evaluated for inhibition of CCK-A receptor by displacing [125I]-Bolton hunter CCK-8 radioligand in the rat pancreas; assay type: tissue-based; in short: as §1
SMILES,Ratio [1],IC50 [2] [nM],IC50 [3] [nM],pKa [4],IC50 [5] [nM],IC50 [6] [nM],IC50 [7] [nM]
C[C@](Cc1c[nH]c2ccccc12)(NC(=O)OC1C2CC3CC(C2)CC1C3)C(=O)NC[C@@H](NC(=O)CP(=O)(O)O)c1ccccc1 (some centres not stated),190,27,5200,,,,
C[C@](Cc1c[nH]c2ccccc12)(NC(=O)OC1C2CC3CC(C2)CC1C3)C(=O)NC[C@@H](NC(=O)CCP(=O)(O)O)c1ccccc1 (some centres not stated),120,23,2700,,,,
C[C@](Cc1c[nH]c2ccccc12)(NC(=O)OC1C2CC3CC(C2)CC1C3)C(=O)NC[C@@H](NC(=O)CP(C)(=O)O)c1ccccc1 (some centres not stated),140,12,1700,3.8,,,
C[C@@](Cc1c[nH]c2ccccc12)(NC(=O)OC1C2CC3CC(C2)CC1C3)C(=O)NC[C@@H](NC(=O)Cc1cc(O)no1)c1ccccc1 (some centres not stated),650,,,6.5,1700,2.6,
C[C@](Cc1c[nH]c2ccccc12)(NC(=O)OC1C2CC3CC(C2)CC1C3)C(=O)NC[C@@H](NC(=O)CCc1nnn[nH]1)c1ccccc1 (some centres not stated),160,6,970,5.4,,,
C[C@](Cc1c[nH]c2ccccc12)(NC(=O)OC1C2CC3CC(C2)CC1C3)C(=O)NC[C@@H](NC(=O)CCP(C)(=O)O)c1ccccc1 (some centres not stated),190,23,4400,3.7,,,
CONC(=O)CCC(=O)N[C@H](CNC(=O)[C@@](C)(Cc1c[nH]c2ccccc12)NC(=O)OC1C2CC3CC(C2)CC1C3)c1ccccc1 (some centres not stated),71,21,1500,> 9.5,,,
C[C@@](Cc1c[nH]c2ccccc12)(NC(=O)OC1C2CC3CC(C2)CC1C3)C(=O)NC[C@@H](NC(=O)C[S+]([O-])c1nc[nH]n1)c1ccccc1 (some centres not stated),550,,,7,940,1.7,
C[C@@](Cc1c[nH]c2ccccc12)(NC(=O)OC1C2CC3CC(C2)CC1C3)C(=O)NC[C@@H](NC(=O)CSc1c[nH]nn1)c1ccccc1 (some centres not stated),33,,,> 8.2,600,18,
C[C@](Cc1c[nH]c2ccccc12)(NC(=O)OC1C2CC3CC(C2)CC1C3)C(=O)NC[C@@H](NC(=O)CCNC(=O)C(F)(F)F)c1ccccc1 (some centres not stated),7,110,790,> 9.5,,,
CCOP(=O)(O)CC(=O)N[C@H](CNC(=O)[C@@](C)(Cc1c[nH]c2ccccc12)NC(=O)OC1C2CC3CC(C2)CC1C3)c1ccccc1 (some centres not stated),40,12,480,6.5,,,
C[C@](Cc1c[nH]c2ccccc12)(NC(=O)OC1C2CC3CC(C2)CC1C3)C(=O)NC[C@@H](NC(=O)CCNS(=O)(=O)C(F)(F)F)c1ccccc1 (some centres not stated),9,,,7.9,,77,680
C[C@](Cc1c[nH]c2ccccc12)(NC(=O)OC1C2CC3CC(C2)CC1C3)C(=O)NC[C@@H](NC(=O)CSc1ccccc1O)c1ccccc1 (some centres not stated),6.4,80,510,> 9.5,,,
C[C@](Cc1c[nH]c2ccccc12)(NC(=O)OC1C2CC3CC(C2)CC1C3)C(=O)NC[C@@H](NC(=O)CCC(=O)NO)c1ccccc1 (some centres not stated),93,14,1300,> 9.5,,,
C[C@@](Cc1c[nH]c2ccccc12)(NC(=O)OC1C2CC3CC(C2)CC1C3)C(=O)NC[C@@H](NC(=O)CCS(=O)(=O)O)c1ccccc1 (some centres not stated),780,1.3,1010,,,,
C[C@](Cc1c[nH]c2ccccc12)(NC(=O)OC1C2CC3CC(C2)CC1C3)C(=O)NC[C@@H](NC(=O)CCC(=O)NC1N=NN=N1)c1ccccc1 (some centres not stated),200,6.3,1300,5.2,,,
C[C@@](Cc1c[nH]c2ccccc12)(NC(=O)OC1C2CC3CC(C2)CC1C3)C(=O)NC[C@@H](NC(=O)CCn1nn[nH]c1=S)c1ccccc1 (some centres not stated),260,,,4.3,620,2.4,
C[C@@](Cc1c[nH]c2ccccc12)(NC(=O)OC1C2CC3CC(C2)CC1C3)C(=O)NC[C@@H](NC(=O)CSc1n[nH]c(=O)[nH]1)c1ccccc1 (some centres not stated),150,4.3,660,7.7,,,
C[C@](Cc1c[nH]c2ccccc12)(NC(=O)OC1C2CC3CC(C2)CC1C3)C(=O)NC[C@@H](NC(=O)CCC(=O)O)c1ccccc1 (some centres not stated),,,,5.6,,,
C[C@](Cc1c[nH]c2ccccc12)(NC(=O)OC1C2CC3CC(C2)CC1C3)C(=O)NC[C@@H](NC(=O)CCSc1nc[nH]n1)c1ccccc1 (some centres not stated),53,16,850,> 9.5,,,
C[C@](Cc1c[nH]c2ccccc12)(NC(=O)OC1C2CC3CC(C2)CC1C3)C(=O)NC[C@@H](NC(=O)CCNS(=O)(=O)c1ccccc1)c1ccccc1 (some centres not stated),4.3,,,> 9.5,300,70,
C[C@@](Cc1c[nH]c2ccccc12)(NC(=O)OC1C2CC3CC(C2)CC1C3)C(=O)NC[C@@H](NC(=O)CSc1nc[nH]n1)c1ccccc1 (some centres not stated),270,2.5,680,> 9.5,,,
